What is called pKd is the Kd on a negative log10 scale, so that one unit is a factor of ten. As usually defined, the GI50 is the concentration that inhibits growth by half.

Molecules are shown by their SMILES. pKd: −log10 of the molar value. Calls of active or inactive are those of the source. The rule behind the calls is not given here.

Results on one compound are retold here after ChEMBL document CHEMBL4266033, “Neolymphostin A Is a Covalent Phosphoinositide 3-Kinase (PI3K)/Mammalian Target of Rapamycin (mTOR) Dual Inhibitor That Employs an Unusual Electrophilic Vinylogous Ester” (J Med Chem, 2018).

Test [1] has as its target T1, Aurora kinase A (Homo sapiens) (UniProt O14965).
T1 sequence (whole entry): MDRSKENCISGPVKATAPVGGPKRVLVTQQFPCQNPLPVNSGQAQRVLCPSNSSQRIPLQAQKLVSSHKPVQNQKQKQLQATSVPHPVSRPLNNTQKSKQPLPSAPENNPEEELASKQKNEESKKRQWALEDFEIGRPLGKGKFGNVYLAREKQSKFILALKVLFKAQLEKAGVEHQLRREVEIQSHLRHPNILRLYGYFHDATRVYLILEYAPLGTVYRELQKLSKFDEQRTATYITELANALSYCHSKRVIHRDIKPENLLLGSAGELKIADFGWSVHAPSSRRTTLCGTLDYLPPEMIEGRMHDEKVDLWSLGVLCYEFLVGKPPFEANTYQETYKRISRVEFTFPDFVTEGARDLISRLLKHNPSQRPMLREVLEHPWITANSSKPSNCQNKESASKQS
The test is described as follows: Binding affinity to human AURKA at 1 uM after 1 hr by KINOMEscan assay.

For test [2], the target named is T2, Phosphatidylinositol 4,5-bisphosphate 3-kinase catalytic subunit gamma isoform (Homo sapiens, UniProt P48736). Description: Binding affinity to human PI3Kgamma diluted 30 fold and equilibrate for 6 hrs by scan-kinetic platform assay. The gist of the method:
(§1)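 scanKINETIC format on PI3Kα and PI3Kγ. […] Arm C: equilibrated 1 h. Arm B: equilibrated 1 h, diluted 30-fold, then re-equilibrated. Arm D: diluted immediately, then equilibrated. Kd compared with and without the dilution step to judge reversibility.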

In test [3] the target is T2, Phosphatidylinositol 4,5-bisphosphate 3-kinase catalytic subunit gamma isoform. Description: Binding affinity to human PI3Kgamma equilibrate for 6 hrs by scan-kinetic platform assay. The gist of the method: as §1
The target in test [4] is Aurora kinase B (Homo sapiens) (UniProt Q96GD4). Description: Binding affinity to human AURKB at 1 uM after 1 hr by KINOMEscan assay. A digest of the protocol: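 KINOMEscan competition binding profiling across 97 kinases. Affinity expressed as percent of control.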
Sequence of Aurora kinase B (Homo sapiens) (Q96GD4 whole entry): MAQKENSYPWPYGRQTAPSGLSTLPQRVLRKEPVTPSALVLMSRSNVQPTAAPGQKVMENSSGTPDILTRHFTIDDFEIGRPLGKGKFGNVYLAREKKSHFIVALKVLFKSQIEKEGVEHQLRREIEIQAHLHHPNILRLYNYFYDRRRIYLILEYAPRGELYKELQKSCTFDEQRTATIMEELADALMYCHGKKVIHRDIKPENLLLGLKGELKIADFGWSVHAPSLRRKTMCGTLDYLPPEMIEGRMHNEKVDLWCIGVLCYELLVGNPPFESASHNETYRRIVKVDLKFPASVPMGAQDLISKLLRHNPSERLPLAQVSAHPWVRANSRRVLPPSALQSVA
In test [5] the target is Mitogen-activated protein kinase 10 (Homo sapiens) (UniProt P53779). Description: Binding affinity to human JNK3 at 1 uM after 1 hr by KINOMEscan assay.
Sequence of Mitogen-activated protein kinase 10 (Homo sapiens) (P53779 whole entry, canonical isoform): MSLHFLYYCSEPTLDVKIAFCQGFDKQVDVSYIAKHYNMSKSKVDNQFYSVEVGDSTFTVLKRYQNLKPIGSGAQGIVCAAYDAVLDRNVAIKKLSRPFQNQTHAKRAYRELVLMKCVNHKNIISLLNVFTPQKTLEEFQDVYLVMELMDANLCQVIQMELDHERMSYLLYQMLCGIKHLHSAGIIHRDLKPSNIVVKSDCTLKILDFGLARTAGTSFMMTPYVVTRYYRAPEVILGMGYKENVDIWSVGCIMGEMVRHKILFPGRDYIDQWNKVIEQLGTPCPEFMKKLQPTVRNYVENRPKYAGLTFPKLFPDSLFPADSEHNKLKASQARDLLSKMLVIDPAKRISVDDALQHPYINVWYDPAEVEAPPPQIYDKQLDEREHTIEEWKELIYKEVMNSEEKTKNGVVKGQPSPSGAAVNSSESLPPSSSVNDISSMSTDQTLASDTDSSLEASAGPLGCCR
In test [6] the target is T2, Phosphatidylinositol 4,5-bisphosphate 3-kinase catalytic subunit gamma isoform. The test is described as follows: Binding affinity to human PI3Kgamma equilibrate for 1 hr followed by 30 fold dilution and re-equilibrate for 5 hrs by scan-kinetic platform assay. A digest of the protocol:
as §1

Test [7] addresses T3, Phosphatidylinositol 4,5-bisphosphate 3-kinase catalytic subunit alpha isoform (Homo sapiens, UniProt P42336). Description: Binding affinity to human PI3Kalpha equilibrate for 1 hr followed by 30 fold dilution and re-equilibrate for 5 hrs by scan-kinetic platform assay. The gist of the method: as §1
Test [8] concerns the target T2, Phosphatidylinositol 4,5-bisphosphate 3-kinase catalytic subunit gamma isoform. The test is described as follows: Binding affinity to human PI3Kgamma equilibrate for 1 hr by scan-kinetic platform assay. A digest of the protocol: as §1
For test [9], the target named is PI3-kinase p110-alpha/p85-alpha (Homo sapiens) (UniProt P27986+P42336). The test is described as follows: Binding affinity to PI3Kalpha/p85alpha (unknown origin) assessed as covalent modification at Lys802 residue at 4 uM after 2 mins by tandem MS/MS method. In kind it is protein-complex assay. A digest of the protocol: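 Recombinant PI3Kα (p110α/p85α) at 2 μM mixed with 4 μM inhibitor in 10 mM HEPES pH 7.5, 100 mM NaCl, 5% DMSO. Timepoints quenched by unfolding in ice-cold 2 M guanidine-HCl/3% formic acid, snap-frozen in liquid N2, stored at −80 °C. Analysed by LC-MS/MS; mass shift of the modified peptide read out.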

In test [10] the target is T3, Phosphatidylinositol 4,5-bisphosphate 3-kinase catalytic subunit alpha isoform. The test is described as follows: Binding affinity to human PI3Kalpha diluted 30 fold and equilibrate for 6 hrs by scan-kinetic platform assay. A digest of the protocol: as §1
Test [11] has as its target T4, Serine/threonine-protein kinase PLK4 (Homo sapiens) (UniProt O00444).
T4 sequence (whole entry): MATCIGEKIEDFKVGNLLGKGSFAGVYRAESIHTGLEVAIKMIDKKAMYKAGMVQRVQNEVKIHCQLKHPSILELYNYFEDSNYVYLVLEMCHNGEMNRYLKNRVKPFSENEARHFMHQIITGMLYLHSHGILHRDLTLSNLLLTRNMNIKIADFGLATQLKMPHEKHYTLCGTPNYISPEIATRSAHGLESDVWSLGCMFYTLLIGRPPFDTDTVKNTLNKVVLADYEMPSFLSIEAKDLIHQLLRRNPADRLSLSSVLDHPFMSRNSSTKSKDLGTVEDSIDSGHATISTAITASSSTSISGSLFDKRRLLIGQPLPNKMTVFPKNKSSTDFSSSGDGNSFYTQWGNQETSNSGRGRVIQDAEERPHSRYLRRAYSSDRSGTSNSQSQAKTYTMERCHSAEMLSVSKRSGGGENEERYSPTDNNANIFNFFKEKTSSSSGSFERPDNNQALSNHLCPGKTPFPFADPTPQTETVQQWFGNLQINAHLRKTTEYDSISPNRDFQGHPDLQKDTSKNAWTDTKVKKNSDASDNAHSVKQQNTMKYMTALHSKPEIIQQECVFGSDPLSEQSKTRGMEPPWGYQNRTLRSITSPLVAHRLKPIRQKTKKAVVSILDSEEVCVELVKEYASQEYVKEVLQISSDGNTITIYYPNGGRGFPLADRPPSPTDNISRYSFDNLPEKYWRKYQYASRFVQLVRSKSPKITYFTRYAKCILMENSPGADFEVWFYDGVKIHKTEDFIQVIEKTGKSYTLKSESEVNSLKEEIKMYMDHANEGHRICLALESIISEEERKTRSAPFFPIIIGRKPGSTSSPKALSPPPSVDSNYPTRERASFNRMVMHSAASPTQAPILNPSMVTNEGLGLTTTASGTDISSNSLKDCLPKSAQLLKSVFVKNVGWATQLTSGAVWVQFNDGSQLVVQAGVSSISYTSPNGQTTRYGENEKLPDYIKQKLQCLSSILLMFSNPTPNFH
The test is described as follows: Binding affinity to human PLK4 at 1 uM after 1 hr by KINOMEscan assay.

Test [12] relates to Panel NCI-60 (60 carcinoma cell lines). The test is described as follows: Growth inhibition of human NCI60 cells after 48 hrs by sulforhodamine B assay. Format: functional. The gist of the method: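 NCI 60-cell line panel (leukemia, NSCLC, colon, CNS, melanoma, ovarian, renal, prostate, breast). 5-point dose-response curves with top concentration 50 µM. GI50, TGI and LC50 were calculated from the curves.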

For test [13], the target named is Epidermal growth factor receptor (Homo sapiens) (UniProt P00533). The test is described as follows: Inhibition of EGFR in human HeLa cells assessed as reduction in EGF-stimulated ERK1/2 phosphorylation at T202/Y204 at 0.3 to 100 nM preincubated for 10 mins followed by EGF stimulation measured after 5 mins by Western blot analysis. Format: cell-based. A digest of the protocol: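 HeLa cells were serum-starved overnight, pretreated with compound for 10 min, then stimulated with 10 ng mL-1 EGF for 5 min. Lysis was in boiling SDS sample buffer, with protein quantified at 660 nm. Equal protein was resolved by SDS-PAGE and Western blotted for pEGFR Tyr1068, pAKT Ser473/Thr308, and pERK1/2 Thr202/Tyr204 with total proteins and GAPDH, detected by ECL.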
Sequence of Epidermal growth factor receptor (Homo sapiens) (P00533 whole entry): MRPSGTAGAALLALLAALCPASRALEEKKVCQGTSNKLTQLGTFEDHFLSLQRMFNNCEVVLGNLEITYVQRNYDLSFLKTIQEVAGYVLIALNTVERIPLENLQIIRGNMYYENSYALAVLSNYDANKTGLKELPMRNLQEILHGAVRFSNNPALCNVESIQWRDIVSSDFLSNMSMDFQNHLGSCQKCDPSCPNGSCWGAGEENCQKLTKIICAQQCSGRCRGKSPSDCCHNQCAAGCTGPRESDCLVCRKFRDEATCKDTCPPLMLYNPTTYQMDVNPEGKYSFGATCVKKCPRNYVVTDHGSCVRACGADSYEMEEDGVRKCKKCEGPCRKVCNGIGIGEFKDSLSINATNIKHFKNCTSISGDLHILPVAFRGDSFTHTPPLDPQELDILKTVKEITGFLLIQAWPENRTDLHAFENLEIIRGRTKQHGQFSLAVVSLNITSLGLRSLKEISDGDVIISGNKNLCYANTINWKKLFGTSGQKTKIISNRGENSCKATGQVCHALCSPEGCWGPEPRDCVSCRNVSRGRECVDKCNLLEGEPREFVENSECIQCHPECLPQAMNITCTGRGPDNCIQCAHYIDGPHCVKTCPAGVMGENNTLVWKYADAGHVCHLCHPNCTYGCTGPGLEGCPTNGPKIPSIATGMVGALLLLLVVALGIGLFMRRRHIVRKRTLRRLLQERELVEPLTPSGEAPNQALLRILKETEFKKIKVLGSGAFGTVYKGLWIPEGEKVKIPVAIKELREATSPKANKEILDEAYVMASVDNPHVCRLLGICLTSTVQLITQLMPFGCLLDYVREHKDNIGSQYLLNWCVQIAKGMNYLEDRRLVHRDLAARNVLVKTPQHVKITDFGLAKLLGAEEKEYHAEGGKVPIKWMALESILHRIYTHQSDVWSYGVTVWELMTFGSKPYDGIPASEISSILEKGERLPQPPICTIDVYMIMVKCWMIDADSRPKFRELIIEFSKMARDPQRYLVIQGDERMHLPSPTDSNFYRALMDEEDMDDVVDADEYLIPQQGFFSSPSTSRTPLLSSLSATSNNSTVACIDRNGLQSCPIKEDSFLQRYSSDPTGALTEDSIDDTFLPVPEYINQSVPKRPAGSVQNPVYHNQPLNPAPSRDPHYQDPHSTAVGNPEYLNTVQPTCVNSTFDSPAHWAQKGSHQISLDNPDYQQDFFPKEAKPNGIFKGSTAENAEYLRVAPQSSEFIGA

T2 sequence (P48736 whole entry, canonical isoform): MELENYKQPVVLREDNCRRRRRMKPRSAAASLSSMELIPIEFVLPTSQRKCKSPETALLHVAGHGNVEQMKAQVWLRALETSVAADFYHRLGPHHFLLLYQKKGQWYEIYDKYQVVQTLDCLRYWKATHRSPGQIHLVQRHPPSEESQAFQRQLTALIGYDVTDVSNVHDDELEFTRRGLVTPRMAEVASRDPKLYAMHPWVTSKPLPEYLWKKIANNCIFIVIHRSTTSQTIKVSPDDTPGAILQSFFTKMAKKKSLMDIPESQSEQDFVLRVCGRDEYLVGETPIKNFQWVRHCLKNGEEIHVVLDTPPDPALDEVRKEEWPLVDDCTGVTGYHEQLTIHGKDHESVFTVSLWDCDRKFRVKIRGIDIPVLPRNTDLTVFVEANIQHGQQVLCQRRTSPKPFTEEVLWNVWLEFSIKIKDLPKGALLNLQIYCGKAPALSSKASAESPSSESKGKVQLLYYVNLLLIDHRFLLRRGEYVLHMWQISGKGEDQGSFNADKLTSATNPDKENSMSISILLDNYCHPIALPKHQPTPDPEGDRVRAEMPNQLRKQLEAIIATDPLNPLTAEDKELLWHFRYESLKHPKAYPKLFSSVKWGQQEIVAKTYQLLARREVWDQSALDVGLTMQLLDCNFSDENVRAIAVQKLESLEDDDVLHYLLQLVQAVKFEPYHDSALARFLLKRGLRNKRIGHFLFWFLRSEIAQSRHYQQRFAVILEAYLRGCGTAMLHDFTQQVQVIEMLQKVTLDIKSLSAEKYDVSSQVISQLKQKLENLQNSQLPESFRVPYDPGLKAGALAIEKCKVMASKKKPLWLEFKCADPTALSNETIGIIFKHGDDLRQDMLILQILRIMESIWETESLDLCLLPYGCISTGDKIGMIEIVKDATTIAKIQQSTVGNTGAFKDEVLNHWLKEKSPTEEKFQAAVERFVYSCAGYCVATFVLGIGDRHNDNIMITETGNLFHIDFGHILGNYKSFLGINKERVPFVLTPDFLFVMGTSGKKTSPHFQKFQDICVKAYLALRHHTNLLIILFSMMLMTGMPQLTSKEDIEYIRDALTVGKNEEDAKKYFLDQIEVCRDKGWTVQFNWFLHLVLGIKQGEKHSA
T3 sequence (P42336 whole entry, canonical isoform): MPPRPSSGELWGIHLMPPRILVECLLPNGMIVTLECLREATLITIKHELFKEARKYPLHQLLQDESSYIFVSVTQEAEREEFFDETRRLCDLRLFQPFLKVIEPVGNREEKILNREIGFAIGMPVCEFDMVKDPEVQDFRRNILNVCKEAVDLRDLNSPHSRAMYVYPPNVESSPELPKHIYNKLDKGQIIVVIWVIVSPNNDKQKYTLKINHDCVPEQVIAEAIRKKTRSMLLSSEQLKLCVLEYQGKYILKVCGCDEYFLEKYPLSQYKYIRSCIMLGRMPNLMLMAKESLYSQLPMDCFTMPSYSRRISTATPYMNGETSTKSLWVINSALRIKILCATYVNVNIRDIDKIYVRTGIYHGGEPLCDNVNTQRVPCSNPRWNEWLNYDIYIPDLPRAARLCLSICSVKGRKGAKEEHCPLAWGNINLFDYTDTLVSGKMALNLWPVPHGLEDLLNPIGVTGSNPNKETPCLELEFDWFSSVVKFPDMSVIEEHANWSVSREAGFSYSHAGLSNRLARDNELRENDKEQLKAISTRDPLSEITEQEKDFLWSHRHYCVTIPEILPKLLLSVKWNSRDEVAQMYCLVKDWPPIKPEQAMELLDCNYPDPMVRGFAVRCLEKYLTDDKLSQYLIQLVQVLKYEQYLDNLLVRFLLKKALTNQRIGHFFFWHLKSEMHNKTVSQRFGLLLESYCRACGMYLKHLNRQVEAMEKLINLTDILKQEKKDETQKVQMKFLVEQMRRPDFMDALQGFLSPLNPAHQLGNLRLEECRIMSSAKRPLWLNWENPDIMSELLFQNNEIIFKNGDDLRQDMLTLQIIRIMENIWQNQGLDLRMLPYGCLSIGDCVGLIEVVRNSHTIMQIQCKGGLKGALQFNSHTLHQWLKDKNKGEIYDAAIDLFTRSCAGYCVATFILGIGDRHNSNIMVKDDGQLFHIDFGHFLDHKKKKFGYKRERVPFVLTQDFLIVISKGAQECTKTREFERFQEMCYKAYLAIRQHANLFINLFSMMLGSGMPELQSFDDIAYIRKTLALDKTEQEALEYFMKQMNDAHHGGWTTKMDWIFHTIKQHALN

Take `CO/C=C/C(=O)c1cc2c3c(c(N)cc(NC(=O)C(C)C)c3n1)N=C2`: the outcome in test [1], in test [4], in test [5], in [9] and in test [11] was Active. Besides, the pKd in test [2] is 7.00 to 7.10; in test [3] it was 8.70 to 8.72; in test [6], 8.14 to 8.36; in test [7] it was 9.14 to 9.25; in test [8], 8.48 to 8.70; in test [10] it was 7.70 to 7.74. Also, in [12], the GI50 was 6 to 840 nM. Further, in test [13], the inhibition result is “inactive”.
